Assay results taken from ChEMBL document CHEMBL1153351, “7-Sulfonamido-3-benzazepines as potent and selective 5-HT2C receptor agonists: hit-to-lead optimization” (Bioorg Med Chem Lett, 2009).

Assays:
[1] = molecular target: T1, 5-hydroxytryptamine receptor 2C (Homo sapiens, UniProt P28335); assay: Displacement of [3H]mesulergine form human recombinant 5HT2C receptor expressed in mouse Swiss 3T3 cells by scintillation proximity assay; format: cell-based
T1 sequence (P28335 whole entry): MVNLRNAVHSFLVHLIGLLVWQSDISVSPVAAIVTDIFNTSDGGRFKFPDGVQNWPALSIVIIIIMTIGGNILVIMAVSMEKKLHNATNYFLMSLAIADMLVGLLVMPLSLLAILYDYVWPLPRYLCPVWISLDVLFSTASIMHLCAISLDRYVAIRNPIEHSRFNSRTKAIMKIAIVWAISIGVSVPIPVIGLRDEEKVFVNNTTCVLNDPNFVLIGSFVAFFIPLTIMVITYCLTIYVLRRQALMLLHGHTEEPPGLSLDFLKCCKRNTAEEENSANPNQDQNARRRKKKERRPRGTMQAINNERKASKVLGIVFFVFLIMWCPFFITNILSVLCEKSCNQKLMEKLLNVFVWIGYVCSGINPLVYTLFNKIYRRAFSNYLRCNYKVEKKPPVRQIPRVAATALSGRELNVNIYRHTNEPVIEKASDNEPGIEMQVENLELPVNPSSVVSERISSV
Outline: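 Inhibition of [3H]-mesulergine binding to human 5-HT2C receptor, read by scintillation proximity assay. Used membrane preparations from recombinant Swiss 3T3 cells.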

[2] = molecular target: T2, 5-hydroxytryptamine receptor 2C (Homo sapiens) (UniProt P28335); assay: Agonist activity at human recombinant 5HT2C receptor expressed in CHOK1 cells assessed as calcium mobilization by FLIPR assay relative to serotonin; format: functional, cell-based; conditions: CHO-K1
T2 sequence (whole entry): T1 sequence (P28335 whole entry)
Outline: (§1)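 Human 5-HT2C receptor expressed recombinantly in CHO-K1 cells. Agonist response was read as a fluorescence-based calcium mobilization signal on FLIPR, giving EC50 and Emax. Values are geometric means of 2–4 experiments.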

[3] = molecular target: T3, 5-hydroxytryptamine receptor 2B (Homo sapiens, UniProt P41595); assay: Agonist activity at human recombinant 5HT2B receptor by cell-based system; format: functional
T3 sequence (P41595 whole entry): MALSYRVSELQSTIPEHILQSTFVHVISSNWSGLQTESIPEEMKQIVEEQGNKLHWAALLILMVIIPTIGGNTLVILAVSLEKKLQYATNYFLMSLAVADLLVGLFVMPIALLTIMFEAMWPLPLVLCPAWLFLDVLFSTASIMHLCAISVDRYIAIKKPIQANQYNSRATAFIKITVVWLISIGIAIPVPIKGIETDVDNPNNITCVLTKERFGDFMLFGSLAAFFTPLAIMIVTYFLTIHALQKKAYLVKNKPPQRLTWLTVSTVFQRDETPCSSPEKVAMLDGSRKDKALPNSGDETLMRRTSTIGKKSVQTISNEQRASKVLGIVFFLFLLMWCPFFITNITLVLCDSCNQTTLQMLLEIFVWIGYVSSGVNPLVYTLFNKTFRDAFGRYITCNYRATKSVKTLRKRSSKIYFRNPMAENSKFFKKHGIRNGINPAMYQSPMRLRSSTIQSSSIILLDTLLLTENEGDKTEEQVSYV
Outline: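 Agonist activity read in a recombinant cell-based system expressing the human 5-HT2B receptor, giving EC50 and Emax. Values are geometric means of 2–4 experiments.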

[4] = molecular target: T1, 5-hydroxytryptamine receptor 2C; assay: Agonist activity at human recombinant 5HT2C receptor expressed in CHOK1 cells assessed as calcium mobilization by FLIPR assay; format: functional, cell-based, CHO-K1; outline: as §1
Liver microsomes = assay: Metabolic stability in human liver microsomes assessed as intrinsic clearance; format: ADME, Microsome
Outline: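 High-throughput incubation with human liver microsomes. Metabolic stability expressed as intrinsic clearance (μL/min/mg).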

[5] = Apparent permeability from basolateral to apical side of MDCK cells expressing mdr1; format: ADME, cell-based, Canis lupus familiaris; conditions: dog
Outline: (§2)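 Transit across MDCK-mdr1 monolayers, measured in both apical-to-basolateral and basolateral-to-apical directions. Reported as Papp (10^-6 cm/s), used to judge membrane permeability and P-gp efflux.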

[6] = Apparent permeability from apical to basolateral side of MDCK cells expressing mdr1; format: ADME, cell-based, Canis lupus familiaris; conditions: dog; outline: as §2
[7] = molecular target: T2, 5-hydroxytryptamine receptor 2C (Homo sapiens); assay: Agonist activity at human recombinant 5HT2C receptor expressed in CHOK1 cells assessed as calcium mobilization at 10 uM by FLIPR assay relative to serotonin; format: functional, cell-based; conditions: CHO-K1
Outline: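 Fluorescent calcium mobilization read by FLIPR in recombinant CHO-K1 cells expressing human 5-HT2C receptor. Value is % activation at 10 μM, geometric mean of 2–4 experiments.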

[8] = Distribution coefficient, log D at pH 7.4; format: physicochemical; conditions: octanol/water
[9] = molecular target: Voltage-gated inwardly rectifying potassium channel KCNH2 (Homo sapiens, UniProt Q12809); assay: Binding affinity to human ERG
Chain of Voltage-gated inwardly rectifying potassium channel KCNH2 (Q12809 whole entry): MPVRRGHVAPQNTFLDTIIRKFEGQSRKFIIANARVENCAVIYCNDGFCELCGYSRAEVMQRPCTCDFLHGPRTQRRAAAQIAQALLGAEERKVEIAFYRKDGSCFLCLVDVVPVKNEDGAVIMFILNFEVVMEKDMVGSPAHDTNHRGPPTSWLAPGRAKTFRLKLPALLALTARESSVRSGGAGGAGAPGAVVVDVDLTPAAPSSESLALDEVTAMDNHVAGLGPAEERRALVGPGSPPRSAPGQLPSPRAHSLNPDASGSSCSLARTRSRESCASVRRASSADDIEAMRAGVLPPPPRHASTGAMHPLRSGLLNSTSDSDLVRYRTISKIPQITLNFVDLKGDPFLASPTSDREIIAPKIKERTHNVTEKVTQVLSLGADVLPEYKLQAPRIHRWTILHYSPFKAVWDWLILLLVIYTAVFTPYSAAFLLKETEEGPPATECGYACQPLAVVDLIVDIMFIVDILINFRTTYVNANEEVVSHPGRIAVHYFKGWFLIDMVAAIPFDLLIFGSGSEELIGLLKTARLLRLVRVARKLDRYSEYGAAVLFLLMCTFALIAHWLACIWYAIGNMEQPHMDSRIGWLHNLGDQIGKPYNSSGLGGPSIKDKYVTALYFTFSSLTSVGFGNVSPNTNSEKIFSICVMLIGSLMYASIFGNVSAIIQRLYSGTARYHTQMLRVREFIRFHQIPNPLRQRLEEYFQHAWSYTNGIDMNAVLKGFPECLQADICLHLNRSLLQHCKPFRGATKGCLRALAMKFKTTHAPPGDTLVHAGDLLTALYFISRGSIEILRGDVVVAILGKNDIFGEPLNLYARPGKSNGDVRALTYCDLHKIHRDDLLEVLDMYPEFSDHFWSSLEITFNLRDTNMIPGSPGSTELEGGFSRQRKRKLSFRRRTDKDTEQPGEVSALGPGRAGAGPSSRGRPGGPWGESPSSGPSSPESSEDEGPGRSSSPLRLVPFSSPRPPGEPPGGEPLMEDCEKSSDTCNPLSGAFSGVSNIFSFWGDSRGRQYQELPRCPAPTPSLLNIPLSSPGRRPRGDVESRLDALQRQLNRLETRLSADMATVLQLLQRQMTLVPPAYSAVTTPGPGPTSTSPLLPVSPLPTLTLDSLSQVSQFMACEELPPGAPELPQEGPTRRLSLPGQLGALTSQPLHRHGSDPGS

[10] = molecular target: T3, 5-hydroxytryptamine receptor 2B; assay: Agonist activity at human recombinant 5HT2B receptor at 10 uM by cell-based system; format: functional
Outline: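 Agonist response measured in a recombinant cell-based system expressing human 5-HT2B. Values are % activation at 10 μM, geometric means of 2–4 experiments.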

SMILES: O=S(=O)(c1ccc2c(c1)CCNCC2)N1CCCCC1
- Ki [1]: 0.009 µM
- Emax [2]: 66%
- EC50 [3]: 0.034 µM
- Emax [3]: 89%
- EC50 [4]: 0.084 µM

SMILES: O=S(=O)(NCC1CC1)c1ccc2c(c1)CCNCC2
- Ki [1]: 0.235 µM
- Emax [2]: 47%
- EC50 [3]: 0.103 µM
- Emax [3]: 47%
- EC50 [4]: 0.631 µM

SMILES: O=S(=O)(c1ccc2c(c1)CCNCC2)N1CC(Oc2cccc(Cl)c2)C1
- Emax [2]: 82%
- clearance (Liver microsomes): 9 µL/min/mg
- Papp B→A [5]: 20 ×10⁻⁶ cm/s
- EC50 [3]: > 9.94 µM
- EC50 [4]: 0.012 µM
- Papp A→B [6]: 12 ×10⁻⁶ cm/s

SMILES: COc1cc(S(=O)(=O)N2CCC(Oc3ccccc3Cl)CC2)c(OC)c2c1CCNCC2
- Emax [2]: 57%
- EC50 [4]: 0.365 µM

SMILES: O=S(=O)(Nc1ccc2c(c1)CCNCC2)c1ccccc1F
- Emax [7]: 18%

SMILES: CN(Cc1ccccc1)S(=O)(=O)c1ccc2c(c1)CCNCC2
- logD [8]: 1
- Ki [1]: 0.01 µM
- Emax [2]: 40%
- Papp B→A [5]: 33 ×10⁻⁶ cm/s
- EC50 [3]: > 9.94 µM
- EC50 [4]: 0.094 µM
- Papp A→B [6]: 29 ×10⁻⁶ cm/s

SMILES: O=S(=O)(c1ccc2c(c1)CCNCC2)N1CCCC1
- Ki [1]: 0.051 µM
- Emax [2]: 86%
- EC50 [3]: 0.357 µM
- Emax [3]: 68%
- EC50 [4]: 0.05 µM

SMILES: O=S(=O)(Nc1ccccc1F)c1ccc2c(c1)CCNCC2
- Ki [1]: 0.133 µM
- Emax [2]: 47%
- EC50 [3]: 0.075 µM
- Emax [3]: 41%
- EC50 [4]: 0.197 µM

SMILES: O=S(=O)(c1ccc2c(c1)CCNCC2)N1CC[C@H](Oc2ccccc2Cl)C1
- logD [8]: 1.3
- Emax [2]: 47%
- clearance (Liver microsomes): 34 µL/min/mg
- EC50 [3]: > 9.94 µM
- EC50 [4]: 0.031 µM

SMILES: O=S(=O)(c1ccc2c(c1)CCNCC2)N1CC[C@@H](Oc2ccccc2Cl)C1
- logD [8]: 1.3
- Emax [2]: 73%
- clearance (Liver microsomes): 36 µL/min/mg
- Papp B→A [5]: 34 ×10⁻⁶ cm/s
- EC50 [3]: > 9.94 µM
- EC50 [4]: 0.014 µM
- Papp A→B [6]: 15 ×10⁻⁶ cm/s

SMILES: CCCNS(=O)(=O)c1ccc2c(c1)CCNCC2
- Ki [1]: 0.531 µM
- Emax [2]: 59%
- EC50 [3]: 0.197 µM
- Emax [3]: 30%
- EC50 [4]: 0.959 µM

SMILES: O=S(=O)(Cc1ccc(F)cc1)Nc1ccc2c(c1)CCNCC2
- Emax [7]: 10%

SMILES: O=S(=O)(Nc1ccccc1)c1ccc2c(c1)CCNCC2
- Ki [1]: 0.382 µM
- Emax [2]: 38%
- EC50 [3]: 0.069 µM
- Emax [3]: 50%
- EC50 [4]: 0.697 µM

SMILES: COc1c(S(=O)(=O)N(C)Cc2ccccc2)ccc2c1CCNCC2
- Emax [7]: < 10%

SMILES: O=S(=O)(c1ccccc1)c1ccc2c(c1)CCNCC2
- logD [8]: 0.5
- Ki [1]: 0.006 µM
- Emax [2]: 71%
- clearance (Liver microsomes): < 8 µL/min/mg
- Papp B→A [5]: 25 ×10⁻⁶ cm/s
- EC50 [3]: 0.018 µM
- Emax [3]: 61%
- EC50 [4]: 0.009 µM
- Ki [9]: > 7.2 µM
- Papp A→B [6]: 21 ×10⁻⁶ cm/s

SMILES: CN(c1ccccc1)S(=O)(=O)c1ccc2c(c1)CCNCC2
- Emax [7]: 23%
- Ki [1]: 1.2 µM
- EC50 [3]: 0.478 µM
- Emax [3]: 46%

SMILES: CN(c1ccc2c(c1)CCNCC2)S(=O)(=O)Cc1ccc(F)cc1
- Emax [7]: 20%

SMILES: O=S(=O)(c1cccc(F)c1)c1ccc2c(c1)CCNCC2
- Emax [2]: 81%
- EC50 [3]: 0.033 µM
- Emax [3]: 67%
- EC50 [4]: 0.009 µM

SMILES: O=S(=O)(c1ccc2c(c1)CCNCC2)N1CCC(Oc2cccc(Cl)c2)CC1
- Emax [2]: 71%
- EC50 [3]: > 9.94 µM
- EC50 [4]: 0.273 µM

SMILES: O=S(=O)(c1ccc(F)cc1)c1ccc2c(c1)CCNCC2
- Emax [2]: 47%
- EC50 [3]: 0.015 µM
- Emax [3]: 60%
- EC50 [4]: 0.08 µM

SMILES: O=S(=O)(NCc1ccccc1Cl)c1ccc2c(c1)CCNCC2
- Ki [1]: 0.03 µM
- Emax [2]: 48%
- EC50 [3]: 0.802 µM
- Emax [3]: 19%
- EC50 [4]: 0.046 µM

SMILES: O=S(=O)(c1ccc2c(c1)CCNCC2)N1CC(Oc2ccccc2Cl)C1
- logD [8]: 1.1
- Emax [2]: 76%
- EC50 [3]: > 9.94 µM
- EC50 [4]: 0.031 µM
- Ki [9]: 3.41 µM

SMILES: CN(CC1CC1)S(=O)(=O)c1ccc2c(c1)CCNCC2
- Ki [1]: 0.007 µM
- Emax [2]: 88%
- EC50 [3]: 0.017 µM
- Emax [3]: 50%
- EC50 [4]: 0.071 µM

SMILES: CN(c1ccc2c(c1)CCNCC2)S(=O)(=O)c1ccccc1F
- Emax [7]: 10%

SMILES: CN(C)S(=O)(=O)c1ccc2c(c1)CCNCC2
- Ki [1]: 0.087 µM
- Emax [2]: 74%
- EC50 [3]: 0.125 µM
- Emax [3]: 57%
- EC50 [4]: 0.047 µM

SMILES: O=S(=O)(c1ccc2c(c1)CCNCC2)N1CCC(Oc2ccccc2F)CC1
- Ki [1]: 0.015 µM
- Emax [2]: 52%
- EC50 [3]: > 9.94 µM
- EC50 [4]: 0.115 µM

SMILES: COc1cc(S(=O)(=O)N(C)Cc2ccccc2)c(OC)c2c1CCNCC2
- Emax [2]: 50%
- EC50 [3]: > 9.94 µM
- EC50 [4]: 0.17 µM

SMILES: O=S(=O)(c1ccc2c(c1)CCNCC2)N1CC(Oc2ccc(Cl)cc2)C1
- logD [8]: 1.6
- Emax [2]: 66%
- clearance (Liver microsomes): < 8 µL/min/mg
- EC50 [3]: > 9.94 µM
- EC50 [4]: 0.028 µM
- Ki [9]: 2.09 µM

SMILES: O=S(=O)(c1ccc2c(c1)CCNCC2)N1CCOCC1
- Ki [1]: 0.196 µM
- Emax [2]: 55%
- EC50 [4]: 0.186 µM

SMILES: CN(CC1COc2ccccc21)S(=O)(=O)c1ccc2c(c1)CCNCC2 (stereo not given)
- logD [8]: 1
- Activity [10]: < 10%
- Ki [1]: 0.058 µM
- Emax [2]: 74%
- Papp B→A [5]: 34 ×10⁻⁶ cm/s
- EC50 [3]: > 9.94 µM
- EC50 [4]: 0.041 µM
- Ki [9]: 2.99 µM
- Papp A→B [6]: 18 ×10⁻⁶ cm/s

SMILES: O=S(=O)(c1ccc2c(c1)CCNCC2)c1ccccc1F
- Emax [2]: 70%
- EC50 [3]: 0.018 µM
- Emax [3]: 66%
- EC50 [4]: 0.007 µM

SMILES: O=S(=O)(c1ccc2c(c1)CCNCC2)N1CCC(Oc2ccccc2)CC1
- Emax [2]: 59%
- EC50 [3]: > 9.94 µM
- EC50 [4]: 0.508 µM

SMILES: O=S(=O)(Nc1ccccc1Cl)c1ccc2c(c1)CCNCC2
- Ki [1]: 0.156 µM
- Emax [2]: 38%
- EC50 [3]: 0.478 µM
- Emax [3]: 16%
- EC50 [4]: 0.857 µM

SMILES: COc1c(S(=O)(=O)N2CCC(Oc3ccccc3Cl)CC2)ccc2c1CCNCC2
- Emax [7]: < 10%
